Laboratory results: ChEMBL document CHEMBL1147484, “SAR of benzoylpyridines and benzophenones as p38alpha MAP kinase inhibitors with oral activity” (Bioorg Med Chem Lett, 2004)

Assays:
[1] = target: Mitogen-activated protein kinase 14 (Mus musculus, UniProt P47811); experiment: Inhibition of murine His-Mitogen-activated protein kinase p38 alpha phosphorylation.
Mus musculus [2] = experiment: Inhibition of […] induced TNF-alpha release in mice upon oral administration; assay type: functional
Rattus norvegicus [3] = experiment: Percent swelling of joints in rats immunized with Mycobacterium tuberculosis was determined on day 20 after 25 mg/kg peroral administration; assay type: functional; conditions: route oral
How it was run: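 Female Wistar rats immunized with Mycobacterium tuberculosis at day 0 (adjuvant-induced arthritis); oral dosing 25 mg/kg twice daily from day 14 to 20; joint swelling measured on day 20, expressed as % inhibition of swelling.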

[4] = target: Prostaglandin G/H synthase 1 (Homo sapiens, UniProt P23219); experiment: Inhibition of human prostaglandin G/H synthase 1
Chain of Prostaglandin G/H synthase 1 (P23219 whole entry): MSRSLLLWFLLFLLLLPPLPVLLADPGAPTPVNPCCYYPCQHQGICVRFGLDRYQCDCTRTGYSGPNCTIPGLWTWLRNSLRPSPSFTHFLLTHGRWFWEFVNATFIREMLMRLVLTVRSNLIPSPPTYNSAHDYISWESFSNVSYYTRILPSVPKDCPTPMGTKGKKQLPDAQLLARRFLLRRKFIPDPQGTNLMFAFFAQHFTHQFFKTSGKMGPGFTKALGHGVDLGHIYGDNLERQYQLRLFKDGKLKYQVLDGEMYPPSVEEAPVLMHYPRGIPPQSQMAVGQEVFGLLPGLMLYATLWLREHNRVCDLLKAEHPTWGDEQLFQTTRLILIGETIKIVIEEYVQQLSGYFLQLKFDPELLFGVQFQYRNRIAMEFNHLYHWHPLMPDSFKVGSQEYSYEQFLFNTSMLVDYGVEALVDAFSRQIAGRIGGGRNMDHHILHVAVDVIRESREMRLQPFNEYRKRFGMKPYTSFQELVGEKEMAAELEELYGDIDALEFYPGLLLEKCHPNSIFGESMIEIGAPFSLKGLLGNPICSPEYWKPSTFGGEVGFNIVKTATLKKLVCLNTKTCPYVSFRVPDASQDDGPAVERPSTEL

Cytochrome P450 2C9 = Cytochrome P450 2C9 (Homo sapiens, UniProt P11712); experiment: Inhibition of human cytochrome P450 2C9; assay type: ADME
Chain of Cytochrome P450 2C9 (P11712 whole entry): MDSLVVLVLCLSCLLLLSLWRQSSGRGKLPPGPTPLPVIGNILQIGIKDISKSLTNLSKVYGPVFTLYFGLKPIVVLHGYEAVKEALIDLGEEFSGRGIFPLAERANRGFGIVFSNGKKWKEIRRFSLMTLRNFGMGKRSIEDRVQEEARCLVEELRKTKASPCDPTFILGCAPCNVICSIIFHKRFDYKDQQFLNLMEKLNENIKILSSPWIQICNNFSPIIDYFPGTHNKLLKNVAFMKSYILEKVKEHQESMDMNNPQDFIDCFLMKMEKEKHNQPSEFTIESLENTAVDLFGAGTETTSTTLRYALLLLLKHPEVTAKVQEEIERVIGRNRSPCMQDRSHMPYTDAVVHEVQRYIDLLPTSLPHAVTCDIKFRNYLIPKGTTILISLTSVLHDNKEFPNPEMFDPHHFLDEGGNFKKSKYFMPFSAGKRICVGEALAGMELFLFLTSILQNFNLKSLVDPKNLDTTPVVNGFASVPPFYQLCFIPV

Cytochrome P450 3A4 = Cytochrome P450 3A4 (Homo sapiens, UniProt P08684); experiment: Inhibition of human cytochrome P450 3A4; assay type: ADME
Chain of Cytochrome P450 3A4 (P08684 whole entry): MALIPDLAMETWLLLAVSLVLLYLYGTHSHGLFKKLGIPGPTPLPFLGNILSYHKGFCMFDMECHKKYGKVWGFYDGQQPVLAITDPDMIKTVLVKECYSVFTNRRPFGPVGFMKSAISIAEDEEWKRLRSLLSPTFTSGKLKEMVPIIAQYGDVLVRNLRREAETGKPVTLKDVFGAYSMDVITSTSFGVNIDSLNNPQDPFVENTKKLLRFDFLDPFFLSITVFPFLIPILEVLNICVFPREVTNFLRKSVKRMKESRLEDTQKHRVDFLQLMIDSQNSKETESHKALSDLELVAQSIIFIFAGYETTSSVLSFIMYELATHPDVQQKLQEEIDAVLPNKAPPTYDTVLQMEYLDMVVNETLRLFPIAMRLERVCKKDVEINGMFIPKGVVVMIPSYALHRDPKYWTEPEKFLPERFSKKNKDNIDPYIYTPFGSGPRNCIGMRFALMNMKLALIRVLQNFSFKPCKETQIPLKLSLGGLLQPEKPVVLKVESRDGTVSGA

Cytochrome P450 1A2 = target: T1, Cytochrome P450 1A2 (Homo sapiens, UniProt P05177); experiment: Inhibition of human cytochrome P450 1A2; assay type: ADME
T1 sequence (P05177 whole entry): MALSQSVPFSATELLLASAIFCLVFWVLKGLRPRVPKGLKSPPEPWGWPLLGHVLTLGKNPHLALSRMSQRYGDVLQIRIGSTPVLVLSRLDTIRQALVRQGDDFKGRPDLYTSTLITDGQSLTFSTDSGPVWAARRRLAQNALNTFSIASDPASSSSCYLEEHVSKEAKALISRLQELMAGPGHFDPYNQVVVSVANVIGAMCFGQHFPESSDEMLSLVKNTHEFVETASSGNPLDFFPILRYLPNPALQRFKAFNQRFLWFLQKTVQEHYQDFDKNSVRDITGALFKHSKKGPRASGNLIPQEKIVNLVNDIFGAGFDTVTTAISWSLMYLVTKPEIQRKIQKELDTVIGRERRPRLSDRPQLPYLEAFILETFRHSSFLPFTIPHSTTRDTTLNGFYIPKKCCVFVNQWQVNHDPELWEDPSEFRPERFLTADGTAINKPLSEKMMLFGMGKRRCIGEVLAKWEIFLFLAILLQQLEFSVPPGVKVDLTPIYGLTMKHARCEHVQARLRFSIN

Cytochrome P450 2D6 = Cytochrome P450 2D6 (Homo sapiens, UniProt P10635); experiment: Inhibition of human cytochrome P450 2D6; assay type: ADME
Chain of Cytochrome P450 2D6 (P10635 whole entry): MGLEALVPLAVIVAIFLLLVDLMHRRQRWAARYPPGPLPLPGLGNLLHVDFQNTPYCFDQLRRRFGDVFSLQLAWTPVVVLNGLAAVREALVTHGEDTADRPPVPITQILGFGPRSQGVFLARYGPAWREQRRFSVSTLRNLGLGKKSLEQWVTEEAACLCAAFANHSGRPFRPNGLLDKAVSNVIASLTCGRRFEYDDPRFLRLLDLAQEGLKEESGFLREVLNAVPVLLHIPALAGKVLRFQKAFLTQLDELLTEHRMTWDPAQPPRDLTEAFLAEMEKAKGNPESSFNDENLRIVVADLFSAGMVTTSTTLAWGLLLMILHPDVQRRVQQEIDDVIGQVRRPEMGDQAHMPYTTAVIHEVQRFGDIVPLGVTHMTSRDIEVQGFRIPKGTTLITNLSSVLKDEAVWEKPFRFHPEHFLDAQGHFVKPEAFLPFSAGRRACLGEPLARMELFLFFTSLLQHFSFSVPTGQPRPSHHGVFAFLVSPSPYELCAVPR

[5] = target: Mitogen-activated protein kinase 9 (Homo sapiens, UniProt P45984); experiment: Inhibit of human c-Jun N-terminal kinase 2
Chain of Mitogen-activated protein kinase 9 (P45984 whole entry): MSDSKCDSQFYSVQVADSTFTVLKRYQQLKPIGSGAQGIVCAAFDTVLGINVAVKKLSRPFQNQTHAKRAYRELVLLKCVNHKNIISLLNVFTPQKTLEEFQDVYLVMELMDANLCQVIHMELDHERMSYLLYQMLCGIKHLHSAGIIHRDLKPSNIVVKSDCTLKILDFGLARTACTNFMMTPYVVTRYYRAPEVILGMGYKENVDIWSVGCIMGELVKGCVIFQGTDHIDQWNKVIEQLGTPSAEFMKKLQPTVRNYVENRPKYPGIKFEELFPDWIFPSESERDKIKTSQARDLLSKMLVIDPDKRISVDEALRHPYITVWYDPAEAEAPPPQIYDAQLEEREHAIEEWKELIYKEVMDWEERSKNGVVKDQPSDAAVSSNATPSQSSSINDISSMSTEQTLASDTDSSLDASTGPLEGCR

Mus musculus [6] = experiment: Dose required to inhibit […] induced TNF-alpha release in mice upon oral administration; assay type: functional
[7] = Oral bioavailability; assay type: ADME, organism-based; conditions: rat, in vivo
How it was run: (§1)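 Pharmacokinetics were determined in rat. Cmax was measured after a 1 mg/kg oral dose. Oral bioavailability, terminal half-life and steady-state volume of distribution (Vss, L/kg) were reported.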

[8] = Volume of distribution in steady state was determined in rat; assay type: ADME, organism-based; conditions: in vivo, read-out: Vss; how it was run: as §1
[9] = Peak plasma concentration at 1 mg/kg peroral administration; assay type: ADME, organism-based; set-up: dose 1 mg/kg, route oral; conditions: rat, po; how it was run: as §1
Rattus norvegicus [10] = experiment: Dose required to inhibit bovine nasalseptum type II collagen induced arthritis in rats after administration on day 13; assay type: functional; conditions: 312 h
[11] = target: Proto-oncogene tyrosine-protein kinase Src (Homo sapiens) (UniProt P12931); experiment: Inhibition of human c-Src at 10 uM
Chain of Proto-oncogene tyrosine-protein kinase Src (Homo sapiens) (P12931 2-536 limits assumed): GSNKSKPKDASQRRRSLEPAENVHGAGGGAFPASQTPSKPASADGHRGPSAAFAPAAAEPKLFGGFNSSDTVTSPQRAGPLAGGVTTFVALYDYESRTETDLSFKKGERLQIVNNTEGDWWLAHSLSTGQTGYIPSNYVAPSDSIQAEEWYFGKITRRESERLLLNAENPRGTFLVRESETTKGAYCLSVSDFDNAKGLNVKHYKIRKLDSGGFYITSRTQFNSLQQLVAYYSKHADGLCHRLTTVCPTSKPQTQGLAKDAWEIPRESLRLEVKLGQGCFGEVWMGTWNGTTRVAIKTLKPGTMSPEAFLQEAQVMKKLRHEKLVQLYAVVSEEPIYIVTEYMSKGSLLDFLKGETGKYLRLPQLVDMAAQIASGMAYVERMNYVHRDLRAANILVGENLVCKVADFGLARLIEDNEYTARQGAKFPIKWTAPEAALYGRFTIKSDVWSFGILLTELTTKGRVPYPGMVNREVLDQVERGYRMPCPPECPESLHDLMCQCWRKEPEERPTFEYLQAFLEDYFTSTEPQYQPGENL

[12] = target: Mast/stem cell growth factor receptor Kit (Homo sapiens) (UniProt P10721); experiment: Inhibition of human c-Kit kinase; conditions: concentration not given here
[13] = target: T2, Epidermal growth factor receptor (Homo sapiens, UniProt P00533); conditions: 10 uM
T2 sequence (P00533 whole entry): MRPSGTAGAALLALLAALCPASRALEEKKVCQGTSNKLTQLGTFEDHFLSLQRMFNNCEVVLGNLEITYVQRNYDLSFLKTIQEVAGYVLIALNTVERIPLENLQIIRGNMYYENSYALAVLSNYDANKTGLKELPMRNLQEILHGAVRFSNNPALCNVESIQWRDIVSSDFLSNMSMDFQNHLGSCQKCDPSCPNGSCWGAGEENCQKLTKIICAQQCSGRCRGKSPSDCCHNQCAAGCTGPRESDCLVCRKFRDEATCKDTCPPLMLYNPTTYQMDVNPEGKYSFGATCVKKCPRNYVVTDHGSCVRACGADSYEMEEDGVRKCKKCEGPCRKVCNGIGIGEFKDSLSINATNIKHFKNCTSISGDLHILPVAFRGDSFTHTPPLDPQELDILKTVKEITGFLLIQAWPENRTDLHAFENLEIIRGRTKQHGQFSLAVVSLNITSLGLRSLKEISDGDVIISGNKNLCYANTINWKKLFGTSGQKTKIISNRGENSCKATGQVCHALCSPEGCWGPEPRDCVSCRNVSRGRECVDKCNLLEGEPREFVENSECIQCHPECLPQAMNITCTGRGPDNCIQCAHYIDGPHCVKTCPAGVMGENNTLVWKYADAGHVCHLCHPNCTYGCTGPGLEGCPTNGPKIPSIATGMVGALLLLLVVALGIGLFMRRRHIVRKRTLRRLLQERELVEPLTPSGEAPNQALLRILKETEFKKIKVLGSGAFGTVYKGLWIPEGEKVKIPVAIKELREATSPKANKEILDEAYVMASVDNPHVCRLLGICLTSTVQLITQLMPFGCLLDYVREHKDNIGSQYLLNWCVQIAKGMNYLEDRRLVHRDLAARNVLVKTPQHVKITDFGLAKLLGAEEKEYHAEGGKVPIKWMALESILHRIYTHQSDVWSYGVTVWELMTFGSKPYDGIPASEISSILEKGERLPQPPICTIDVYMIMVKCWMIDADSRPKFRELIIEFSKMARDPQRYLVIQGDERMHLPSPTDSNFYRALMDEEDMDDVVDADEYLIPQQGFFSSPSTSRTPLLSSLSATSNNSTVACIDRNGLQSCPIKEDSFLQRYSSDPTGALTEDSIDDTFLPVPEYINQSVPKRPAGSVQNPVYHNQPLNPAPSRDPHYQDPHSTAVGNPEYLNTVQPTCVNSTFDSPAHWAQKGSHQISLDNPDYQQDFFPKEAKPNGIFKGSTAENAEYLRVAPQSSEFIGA

[14] = target: Insulin-like growth factor 1 receptor (Homo sapiens) (UniProt P08069); experiment: Inhibition of human insulin-like growth factor I receptor at 10 uM
[15] = target: Cyclin-dependent kinase 1 (Homo sapiens) (UniProt P06493); experiment: Inhibition of human cyclin-dependent kinase 1 at 10 uM
Chain of Cyclin-dependent kinase 1 (Homo sapiens) (P06493 whole entry, looked up): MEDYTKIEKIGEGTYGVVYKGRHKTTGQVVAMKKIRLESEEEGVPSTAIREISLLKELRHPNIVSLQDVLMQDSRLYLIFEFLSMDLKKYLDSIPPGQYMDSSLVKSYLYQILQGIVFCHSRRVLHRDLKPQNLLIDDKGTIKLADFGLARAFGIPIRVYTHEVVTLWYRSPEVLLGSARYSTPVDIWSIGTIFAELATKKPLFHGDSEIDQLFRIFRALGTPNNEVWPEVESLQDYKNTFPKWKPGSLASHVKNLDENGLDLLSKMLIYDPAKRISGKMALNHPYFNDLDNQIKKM

[16] = target: Fibroblast growth factor receptor (Homo sapiens) (UniProt P22607+P11362+P22455+P21802); experiment: Inhibitory activity against human FGFR at 10 uM; assay type: protein assay
[17] = target: RAF proto-oncogene serine/threonine-protein kinase (Homo sapiens) (UniProt P04049); experiment: Inhibition of human RAF proto-oncogene serine/threonine-protein kinase at 10 uM
[18] = target: T2, Epidermal growth factor receptor; experiment: (§2) Inhibition of human Epidermal growth factor receptor
[19] = target: T2, Epidermal growth factor receptor; experiment: as §2; remark: listed apart in the source
[20] = target: Hepatocyte growth factor receptor (Homo sapiens, UniProt P08581); experiment: Inhibit of human Met proto-oncogene tyrosine kinase

Chain of Mitogen-activated protein kinase 14 (P47811 whole entry): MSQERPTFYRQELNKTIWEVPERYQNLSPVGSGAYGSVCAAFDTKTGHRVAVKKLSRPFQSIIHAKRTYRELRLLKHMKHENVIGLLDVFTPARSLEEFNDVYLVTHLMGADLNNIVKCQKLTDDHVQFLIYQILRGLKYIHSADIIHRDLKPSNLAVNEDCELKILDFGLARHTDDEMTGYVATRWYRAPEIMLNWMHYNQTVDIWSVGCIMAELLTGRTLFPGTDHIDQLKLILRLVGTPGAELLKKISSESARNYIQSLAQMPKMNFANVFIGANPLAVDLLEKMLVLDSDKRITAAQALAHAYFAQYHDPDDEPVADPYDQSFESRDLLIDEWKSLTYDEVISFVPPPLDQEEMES

Row | Compound | IC50 [1] | Inhibition (Mus musculus [2]) | Swelling (Rattus norvegicus [3]) | also measured
1 | COc1ccc(/C=C/C2(O)CCN(C)CC2)cc1C(=O)c1ccc(Nc2ccc(F)cc2F)cc1 | 1 µM | 68% | 47% | –
2 | COc1ccccc1C(=O)c1ccc(Nc2ccc(F)cc2F)cc1 | 38 µM | 0% | – | –
3 | COc1cc2nc(C)[nH]c2cc1C(=O)c1ccc(Nc2ccc(F)cc2F)cc1 | 5 µM | – | – | IC50 [4]: > 80 µM; IC50 (Cytochrome P450 2C9): > 2000 nM; IC50 (Cytochrome P450 3A4): > 2000 nM; IC50 (Cytochrome P450 1A2): > 2000 nM; IC50 (Cytochrome P450 2D6): > 2000 nM; IC50 [5]: > 10 µM
4 | CC(C)(N)C#Cc1ccc(Cl)c(C(=O)c2ccc(Nc3ccc(F)cc3F)nc2)c1 | 19 µM | 50% | 36% | –
5 | Cc1nc2cc(C(=O)c3ccc(Nc4ccc(F)cc4F)cc3)c(Cl)cc2[nH]1 | 0.7 µM | 93% | 46% | –
6 | COc1ccc(CCC(C)(C)O)cc1C(=O)c1ccc(Nc2ccc(F)cc2F)nc1 | 479 µM | – | – | –
7 | COc1ccc(CCC2(O)CCN(C)CC2)cc1C(=O)c1ccc(Nc2ccc(F)cc2F)cc1 | 51 µM | 0% | – | –
8 | CC(C)(N)CCc1ccc(Cl)c(C(=O)c2ccc(Nc3ccc(F)cc3F)nc2)c1 | 160 µM | – | – | –
9 | Cc1nc2cc(C(=O)c3ccc(Nc4ccc(F)cc4F)nc3)c(Cl)cc2[nH]1 | 8 µM | 91% | 40% | –
10 | O=C(c1ccc(Nc2ccc(F)cc2F)nc1)c1ccccc1Cl | 101 µM | – | – | –
11 | COc1ccc(C#CC(C)(C)O)cc1C(=O)c1ccc(Nc2ccc(F)cc2F)nc1 | 54 µM | 88% | 23% | ED50 (Mus musculus [6]): 23 mg/kg
12 | COc1cc2[nH]c(C)nc2cc1C(=O)c1ccc(Nc2ccc(F)cc2F)nc1 | 21 µM | 57% | 70% | bioavailability [7]: 54%; Vd [8]: 1.1 L/kg; Cmax [9]: 607 nM; ED50 (Rattus norvegicus [10]): 8.6 mg/kg
13 | COc1cc2[nH]c(C)nc2cc1C(=O)c1ccc(Nc2ccc(F)cc2F)cc1 | – | 90% | 50% | inhibition [11]: 0%; inhibition [12]: 0%; inhibition [13]: -10%; inhibition [14]: 0%; inhibition [15]: 0%; inhibition [16]: 0%
14 | O=C(c1ccc(Nc2ccc(F)cc2F)nc1)c1cc(Br)ccc1Cl | 300 µM | – | – | –
15 | CC(C)(N)C#Cc1ccc(Cl)c(C(=O)c2ccc(Nc3ccc(F)cc3F)cc2)c1 | 6 µM | 85% | – | –
16 | COc1ccc(C#CC(C)(C)N)cc1C(=O)c1ccc(Nc2ccc(F)cc2F)nc1 | 8 µM | 91% | 52% | –
17 | O=C(c1ccc(Nc2ccc(F)cc2F)cc1)c1ccccc1Cl | 11 µM | 6% | – | –
18 | COc1ccc(C#CC(C)(C)N)cc1C(=O)c1ccc(Nc2ccc(F)cc2F)cc1 | 14 µM | 95% | 51% | inhibition [11]: -10%; bioavailability [7]: 46%; inhibition [17]: 0%; IC50 [4]: > 80 µM; Vd [8]: 9 L/kg; Cmax [9]: 59 nM; IC50 (Cytochrome P450 2C9): > 2000 nM; IC50 (Cytochrome P450 3A4): > 2000 nM; IC50 (Cytochrome P450 1A2): > 2000 nM; IC50 [18]: 8.8 µM; inhibition [14]: 0%; IC50 [19]: 4.4 µM; IC50 [20]: 1500 nM; IC50 (Cytochrome P450 2D6): > 2000 nM; IC50 [5]: > 10 µM
19 | COc1ccc(CCC(C)(C)N)cc1C(=O)c1ccc(Nc2ccc(F)cc2F)cc1 | 113 µM | 0% | – | –
